We go through 13 molecules from PubChem BioAssay AID602126 (Broad Institute, 2011).

Usually AC50 stands for the concentration giving half of the maximal activity seen.

Activity calls are given as the source filed them.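 The calls were made as follows: active = compounds cutting cell ATP light whose fitted AC50 is at most double the top dose tried; inconclusive = flat moderate signal loss, or an unreliable curve fit; inactive = the rest.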 A value given as a limit tells only on which side of the number the result lay.

Experiment [1] relates to ldlA[mSR-BI] CHO cells viability, CellTiter-Glo ATP luminescence, 24 h. Briefly: ldlA[mSR-BI] cell viability loss – CellTiter-Glo luminescence, 24 h, dry powder, set 5, cytotoxicity control for SR-BI HDL uptake inhibitor project, dose response (AID 602126). In outline: (§1)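 material = ldlA[mSR-BI] cells | quantity = 4,000 cells per well | times = 24 h compound exposure at 37 °C, then 10 min with detection reagent | signal = luminescence of cellular ATP via CellTiter-Glo luciferase reagent | read-out = IC50 of cell viability from ATP-dependent luminescence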
On the technique in general: Cellular ATP, detected with luciferase, serves as a proxy for viable cell number.

Test in experiment [2]: as above
The note with it: ldlA[mSR-BI] CHO cells viability, CellTiter-Glo ATP luminescence, 24 h; at 35 µM (top of the series). A digest of the protocol:
as §1

As to `C[C@@H]1CN([C@H](C)CO)C(=O)c2cc(NC(=O)Cc3cn(C)c4ccccc34)ccc2O[C@H]1CN(C)S(=O)(=O)c1ccc(Cl)cc1`, the AC50 in experiment [1] was > 70 µM (inactive). In addition, the activity change, negative = cytotoxicity in experiment [2] was -18.6% (inactive).

For `COc1ccc(-c2nnn(CC(=O)N(C3CCCCC3)C(C)C(=O)NC(C)C)n2)cc1OC` (centres undefined), the activity change, negative = cytotoxicity in experiment [2] was -0.753% (inactive).

Regarding `C[C@H]1CN([C@@H](C)CO)C(=O)c2cccc(NC(=O)Nc3ccccc3)c2O[C@@H]1CN(C)C`, the activity change, negative = cytotoxicity in experiment [2] was -7.64% (inactive).

Take `Cc1cc(C(=O)C(C)OC(=O)C2=NNC(=O)CC2)c(C)n1-c1ccc(OC(F)F)cc1` (centres undefined): in experiment [2], the activity change, negative = cytotoxicity was -26.5% (inactive).

On to `C[C@@H]1CN([C@H](C)CO)C(=O)c2cc(NC(=O)Cc3cn(C)c4ccccc34)ccc2O[C@H]1CN(C)S(=O)(=O)c1ccc(F)cc1`, for which the activity change, negative = cytotoxicity in experiment [2] was -29.1% (inactive).

As for `Nc1ccc(C(=O)Nc2ccc(-c3nc4ccc(NC(=O)c5ccc(N)cc5)cc4[nH]3)cc2)cc1`, in experiment [2], the activity change, negative = cytotoxicity is -13.9% (inactive).

As for `C[C@H]1CN([C@@H](C)CO)C(=O)c2cccc(NS(C)(=O)=O)c2O[C@@H]1CN(C)Cc1ccc(Cl)c(Cl)c1`, the activity change, negative = cytotoxicity in experiment [2] is -10.3% (inactive).

In the case of `COc1ccc(-c2nnn(CC(=O)N(C3CC3)C(C)C(=O)NC3CCCC3)n2)cc1OC` (centres undefined), the activity change, negative = cytotoxicity in experiment [2] is -16% (inactive).

Take `CNC[C@@H]1Oc2ccc(NC(=O)Cc3cn(C)c4ccccc34)cc2C(=O)N([C@H](C)CO)C[C@H]1C`: in experiment [2], the activity change, negative = cytotoxicity was 2.26% (inactive).

As to `O=C(Nc1ccc(-c2nc3cc(NC(=O)c4ccc(NC(=O)c5cccc6ccccc56)cc4)ccc3[nH]2)cc1)c1ccc(NC(=O)c2cccc3ccccc23)cc1`, the activity change, negative = cytotoxicity in experiment [2] was -8.2% (inactive).

Take `CC(C)(C)OC(=O)N1CCc2cc(-c3noc(NC(=O)c4ccco4)n3)ccc21`: the activity change, negative = cytotoxicity in experiment [2] was -3.91% (inactive).

Consider `C[C@@H]1CN([C@H](C)CO)C(=O)c2cc(NC(=O)Cc3cn(C)c4ccccc34)ccc2O[C@H]1CN(C)S(C)(=O)=O`, for which the activity change, negative = cytotoxicity in experiment [2] is -4.54% (inactive).

As for `COC(=O)N1CCc2cc(-c3csc(NC(=O)c4ccco4)n3)ccc21`, the activity change, negative = cytotoxicity in experiment [2] is -18.6% (inactive).
